Assay results from ChEMBL document CHEMBL3817796, “Discovery of Novel 15-Lipoxygenase Activators To Shift the Human Arachidonic Acid Metabolic Network toward Inflammation Resolution” (J Med Chem, 2016).

Assays:
[1] = target: T1, Polyunsaturated fatty acid lipoxygenase ALOX15 (Homo sapiens, UniProt P16050); test: Binding affinity to wild-type His6-tagged human 15-LOX expressed in Escherichia coli Rosetta DE3 by SPR assay
T1 sequence (P16050 whole entry): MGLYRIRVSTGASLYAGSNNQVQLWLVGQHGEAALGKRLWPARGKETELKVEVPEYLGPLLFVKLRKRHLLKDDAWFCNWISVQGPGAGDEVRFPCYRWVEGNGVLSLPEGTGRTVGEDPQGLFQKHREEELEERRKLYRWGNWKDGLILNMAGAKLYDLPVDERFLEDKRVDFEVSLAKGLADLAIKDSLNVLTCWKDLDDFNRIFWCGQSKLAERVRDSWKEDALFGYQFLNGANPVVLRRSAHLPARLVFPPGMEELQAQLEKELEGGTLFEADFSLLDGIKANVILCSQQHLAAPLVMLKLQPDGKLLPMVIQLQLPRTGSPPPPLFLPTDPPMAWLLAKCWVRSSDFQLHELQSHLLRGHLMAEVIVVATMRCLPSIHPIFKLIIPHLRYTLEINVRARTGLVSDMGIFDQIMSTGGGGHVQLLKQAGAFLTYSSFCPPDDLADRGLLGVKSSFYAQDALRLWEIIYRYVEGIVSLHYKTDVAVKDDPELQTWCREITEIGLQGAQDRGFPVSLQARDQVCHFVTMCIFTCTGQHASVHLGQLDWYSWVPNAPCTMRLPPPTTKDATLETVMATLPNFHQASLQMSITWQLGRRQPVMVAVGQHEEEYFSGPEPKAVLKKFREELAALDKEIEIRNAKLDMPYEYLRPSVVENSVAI
How it was run: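 15-LOX amine-coupled to a CM5 chip at 800 RU, 25 °C, in PBS-P pH 7.4. Compound concentrations in 5% DMSO injected serially; regenerated by buffer washing. KD from Hill fit of response units.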

[2] = target: T2, Polyunsaturated fatty acid lipoxygenase ALOX15 (Homo sapiens) (UniProt P16050); test: Activation of wild-type His6-tagged human 15-LOX expressed in Escherichia coli Rosetta DE3 assessed as 15-HpETE formation at 40 uM pre-incubated for 1 min before arachidonic acid substrate addition by cell free assay
T2 sequence (whole entry): T1 sequence (P16050 whole entry)

Compound | Kd [1] [µM] | %max [2] [%]
c1cc2c3c(cccc3c1)-c1n[n+]3cc4ccccn4c3cc1-2 | 4.4 | 84
C[n+]1cn(/N=C/c2ccccc2)c2ccccc21 | 15.3 | 61
